Test results published in ChEMBL document CHEMBL4145471, “New 1,5 and 2,5-disubstituted tetrazoles-dependent activity towards surface barrier of Candida albicans” (Eur J Med Chem, 2018).

What was measured:
Candida albicans [1] = test: Synergistic antifungal activity against Candida albicans ATCC 90028 at 1.25 ug/ml after 48 hrs in presence of 80 ug/ml fluconazol by checkerboard assay relative to control; type: functional
Outline: (§1)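 Checkerboard per M27-A3 against ATCC 90028: fluconazole at 80–1.25 µg/mL horizontally and partner compound at 80–1.25 µg/mL vertically, 100 µL yeast inoculum per well, 35°C for 48 h. After 48 h, metabolic activity was measured by XTT reduction at 475 nm (660 nm reference) relative to untreated growth control. FIC index is the sum of the FICs; <1 was defined as synergism and >1 as antagonism.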

Candida albicans [2] = test: Synergistic antifungal activity against Candida albicans ATCC 90028 at 20 ug/ml after 48 hrs in presence of 10 ug/ml fluconazol by checkerboard assay relative to control; type: functional
Outline: (§2)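 Checkerboard in C. albicans ATCC 90028, inoculum prepared per CLSI M27-A3 in RPMI. Fluconazole serially diluted 80-1.25 µg/mL across the plate against the partner compound at 80-1.25 µg/mL final. Incubated 48 h at 35°C. Metabolic activity read by XTT reduction at 475 nm (660 nm reference), given as % of the untreated growth control.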

Candida albicans [3] = test: Synergistic antifungal activity against Candida albicans ATCC 90028 at 10 ug/ml after 48 hrs in presence of 10 ug/ml fluconazol by checkerboard assay relative to control; type: functional; conditions: ATCC 90028, 48 h, read-out: GI; outline: as §1
Candida albicans [4] = test: Antifungal activity against Candida albicans ATCC 90028 assessed as metabolic activity at 20 ug/ml after 48 hrs in presence of 40 ug/ml fluconazol by XTT assay relative to control
Candida albicans [5] = test: Synergistic antifungal activity against Candida albicans ATCC 90028 at 1.25 ug/ml after 48 hrs in presence of 1.25 ug/ml fluconazol by checkerboard assay relative to control; type: functional; conditions: ATCC 90028, 48 h, read-out: GI; outline: as §1
Candida albicans [6] = test: Antifungal activity against Candida albicans ATCC 90028 assessed as inhibition of metabolic activity at 5 ug/ml after 48 hrs in presence of 80 ug/ml fluconazol by XTT assay relative to control; type: functional; conditions: values are per cent of control
Outline: (§3)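 Checkerboard against strain ATCC 90028, inoculum per M27-A3: fluconazole 80-1.25 µg/mL on one axis, tetrazole 80-1.25 µg/mL on the other. Plates at 35°C for 48 h, then XTT metabolic reduction read at 475 nm (660 nm reference). Activity is the drop in mean absorbance against untreated growth control. FICs and their summed FIC index are taken at 50% reduction in metabolic activity.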

Candida albicans [7] = test: Antifungal activity against Candida albicans ATCC 90028 assessed as metabolic activity at 20 ug/ml after 48 hrs in presence of 5 ug/ml fluconazol by XTT assay relative to control
Candida albicans [8] = test: Antifungal activity against Candida albicans ATCC 90028 at 0.0625 ug/ml after 18 hrs relative to control; type: functional
Candida albicans [9] = test: Synergistic antifungal activity against Candida albicans ATCC 90028 at 1.25 ug/ml after 48 hrs in presence of 5 ug/ml fluconazol by checkerboard assay relative to control; type: functional; outline: as §1
Candida albicans [10] = test: Synergistic antifungal activity against Candida albicans ATCC 90028 at 10 ug/ml after 48 hrs in presence of 2.5 ug/ml fluconazol by checkerboard assay relative to control; type: functional
Outline: (§4)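 Checkerboard microdilution (M27-A3) on C. albicans ATCC 90028 in RPMI 1640: fluconazole (80-1.25 µg/mL) crossed with tetrazole (80-1.25 µg/mL final), incubated at 35°C for 48 h. Growth by OD405 at 18 and 48 h, endpoint taken as 100% inhibition. FIC index = sum of the two agents' FICs; <1 synergism, >1 antagonism.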

Candida albicans [11] = test: Antifungal activity against Candida albicans ATCC 90028 assessed as metabolic activity at 40 ug/ml after 48 hrs in presence of 5 ug/ml fluconazol by XTT assay relative to control
Candida albicans [12] = test: Antifungal activity against Candida albicans ATCC 90028 assessed as inhibition of metabolic activity at 5 ug/ml after 48 hrs in presence of 20 ug/ml fluconazol by XTT assay relative to control; type: functional; conditions: values are per cent of control; outline: as §3
Candida albicans [13] = test: Antifungal activity against Candida albicans ATCC 90028 assessed as inhibition of metabolic activity at 10 ug/ml after 48 hrs in presence of 2.5 ug/ml fluconazol by XTT assay relative to control; type: functional; conditions: values are per cent of control
Outline: (§5)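 C. albicans ATCC 90028 in checkerboard: fluconazole serial dilutions (80-1.25 µg/mL) crossed with tetrazole (80-1.25 µg/mL final), M27-A3 inoculum in RPMI 1640, 35°C for 48 h. Metabolic activity measured by XTT reduction, read at 475 nm (660 nm reference). Activity expressed relative to untreated growth control absorbance.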

Candida albicans [14] = test: Antifungal activity against Candida albicans ATCC 90028 assessed as metabolic activity at 80 ug/ml after 48 hrs in presence of 2.5 ug/ml fluconazol by XTT assay relative to control
Candida albicans [15] = test: Antifungal activity against Candida albicans ATCC 90028 assessed as metabolic activity at 80 ug/ml after 48 hrs in presence of 80 ug/ml fluconazol by XTT assay relative to control; conditions: ATCC 90028, 48 h
Candida albicans [16] = test: Antifungal activity against Candida albicans ATCC 90028 assessed as inhibition of metabolic activity at 2.5 ug/ml after 48 hrs in presence of 40 ug/ml fluconazol by XTT assay relative to control; type: functional; conditions: values are per cent of control; outline: as §5
Candida albicans [17] = test: Antifungal activity against Candida albicans ATCC 90028 assessed as inhibition of metabolic activity at 1.25 ug/ml after 48 hrs in presence of 10 ug/ml fluconazol by XTT assay relative to control; type: functional; conditions: values are per cent of control; outline: as §3
Candida albicans [18] = test: Synergistic antifungal activity against Candida albicans ATCC 90028 at 5 ug/ml after 48 hrs in presence of 2.5 ug/ml fluconazol by checkerboard assay relative to control; type: functional; outline: as §4
Candida albicans [19] = test: Synergistic antifungal activity against Candida albicans ATCC 90028 at 20 ug/ml after 48 hrs in presence of 80 ug/ml fluconazol by checkerboard assay relative to control; type: functional; outline: as §2
Candida albicans [20] = test: Antifungal activity against Candida albicans ATCC 90028 at 1 ug/ml after 48 hrs relative to control; type: functional
Outline: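 Planktonic broth microdilution per M27-A3 in MOPS-buffered RPMI 1640 (pH 7.0), final inoculum 1.8×10^3 cells/mL, compounds 0.0313–16 µg/mL from 1600 µg/mL stocks in ethanol or DMSO. Incubated at 35°C without agitation; OD405 read at 18 and 48 h. % inhibition was derived from test, sterility (no inoculum) and solvent growth-control wells. Amphotericin B at 0.5 µg/mL served as the 100% control.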

Candida albicans [21] = test: Synergistic antifungal activity against Candida albicans ATCC 90028 at 40 ug/ml after 48 hrs in presence of 5 ug/ml fluconazol by checkerboard assay relative to control; type: functional; outline: as §2

Compound	growth inhibition (GI) (Candida albicans [1])	growth inhibition (GI) (Candida albicans [2])	inhibition of growth at 10 µg/mL (Candida albicans [3])	Metabolic activity (Candida albicans [4])	inhibition of growth at 1.25 µg/mL (Candida albicans [5])	residual activity (Candida albicans [6])	Metabolic activity (Candida albicans [7])	Activity (Candida albicans [8])	growth inhibition (GI) (Candida albicans [9])	growth inhibition (GI) (Candida albicans [10])	Metabolic activity (Candida albicans [11])	residual activity (Candida albicans [12])	residual activity (Candida albicans [13])	Metabolic activity (Candida albicans [14])	Metabolic activity at 80 µg/mL (Candida albicans [15])	residual activity (Candida albicans [16])	residual activity (Candida albicans [17])	growth inhibition (GI) (Candida albicans [18])	growth inhibition (GI) (Candida albicans [19])	Activity (Candida albicans [20])	also measured
Cc1ccc(-c2nnn(CCCN3CCOCC3)n2)cc1	99.54%	99.32%	99%	93.5%	99%	88.19%	100%	99.5%	99.86%	98.46%	100%	93.31%	100%	78.22%	73.4%	100%	100%	98.9%	99.26%	96.58%	growth inhibition (GI) (Candida albicans [21]): 98.83%
CCOC(=O)CCn1nnc(-c2ccccc2)n1	99.51%	99.52%	99.4%	99.65%	99.8%	71.92%	100%	99.57%	98.99%	99.62%	100%	67.66%	71.14%	64.31%	40%	92.82%	74.44%	99.77%	99.25%	97.51%	growth inhibition (GI) (Candida albicans [21]): 98.93%
ClCCCn1nnnc1-c1ccccc1Cl	99.49%	99.73%	99.7%	82.92%	99.7%	77.27%	99.55%	99.9%	98.74%	99.41%	100%	73.79%	79.69%	59.43%	53.2%	97.62%	62.08%	99.14%	99.33%	98.22%	growth inhibition (GI) (Candida albicans [21]): 98.95%
